For orientation: IC50 means the concentration that gives 50% inhibition. A higher IC50 goes with a need for much substance. The inhibition is the percentage by which the read-out fell short of the control.

The values below come from ChEMBL document CHEMBL1125455, “Novel anthraquinone inhibitors of human leukocyte elastase and cathepsin G” (J Med Chem, 1992).

In test [1] the target is T1, Neutrophil elastase (Homo sapiens, UniProt P08246).
T1 sequence (P08246 whole entry): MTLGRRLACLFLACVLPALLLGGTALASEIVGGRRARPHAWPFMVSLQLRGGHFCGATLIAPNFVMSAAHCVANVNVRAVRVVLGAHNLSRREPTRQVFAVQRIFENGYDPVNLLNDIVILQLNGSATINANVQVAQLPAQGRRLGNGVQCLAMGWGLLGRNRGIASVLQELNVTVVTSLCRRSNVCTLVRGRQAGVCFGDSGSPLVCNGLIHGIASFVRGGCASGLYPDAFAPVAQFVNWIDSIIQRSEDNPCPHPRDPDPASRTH
Nature of the test: Compound was tested for the enzyme inhibitory activity against Human Leukocyte Elastase (HLE) at 53 uM concentration. In a few lines:
(§1)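 Percent inhibition of enzyme activity at a single inhibitor concentration. Assays run at 25 °C in 0.1 M HEPES, 0.5 M NaCl, pH 7.5, with 9-11% DMSO. The method otherwise follows an earlier report.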

For test [2], the target named is T2, Chymotrypsin-like elastase family member 2A (Sus scrofa) (UniProt P08419).
T2 sequence (whole entry): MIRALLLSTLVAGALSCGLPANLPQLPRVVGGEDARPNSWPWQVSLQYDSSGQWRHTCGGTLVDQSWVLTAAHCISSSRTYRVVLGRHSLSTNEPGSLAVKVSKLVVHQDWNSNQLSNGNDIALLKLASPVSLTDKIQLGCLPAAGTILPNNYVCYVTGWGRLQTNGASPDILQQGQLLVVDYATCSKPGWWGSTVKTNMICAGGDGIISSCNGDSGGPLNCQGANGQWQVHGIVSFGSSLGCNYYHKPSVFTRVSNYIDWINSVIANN
The test is described as follows: Inhibitory activity against Porcine Pancreatic Elastase (PPE) at 53 uM concentration; NI = no inhibition. In a few lines: as §1

For test [3], the target named is Chymotrypsinogen A (Bos taurus) (UniProt P00766). The test is described as follows: Inhibitory activity against Chymotrypsinogen at 53 uM concentration. In a few lines:
as §1

Test [4] addresses T3, Cathepsin G (Homo sapiens) (UniProt P08311).
T3 sequence (whole entry): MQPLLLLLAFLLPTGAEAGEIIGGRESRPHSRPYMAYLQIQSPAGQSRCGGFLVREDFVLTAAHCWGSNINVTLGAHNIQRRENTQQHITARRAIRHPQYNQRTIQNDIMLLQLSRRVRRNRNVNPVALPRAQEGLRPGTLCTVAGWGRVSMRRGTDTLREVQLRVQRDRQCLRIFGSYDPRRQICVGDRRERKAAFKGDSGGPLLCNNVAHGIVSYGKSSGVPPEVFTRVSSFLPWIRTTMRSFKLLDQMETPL
Nature of the test: Inhibitory activity against Cathepsin G (CatG) at 53 uM concentration. In outline: as §1

Test [5] has as its target T4, Neutrophil elastase (Homo sapiens) (UniProt P08246).
T4 sequence (whole entry): T1 sequence (P08246 whole entry)
Nature of the test: Inhibitory activity against Human Leukocyte Elastase (HLE) at 53 uM concentration. In a few lines: as §1

Test [6] deals with T4, Neutrophil elastase (Homo sapiens). Nature of the test: Inhibitory activity against Human Leukocyte Elastase (HLE) at 55 uM concentration.
For test [7], the target named is T1, Neutrophil elastase. The test is described as follows: Compound was tested for the enzyme inhibitory activity against Human Leukocyte Elastase (HLE) at 55 uM concentration.
Test [8] deals with T2, Chymotrypsin-like elastase family member 2A (Sus scrofa). The test is described as follows: Inhibitory activity against Porcine Pancreatic Elastase (PPE) at 55 uM concentration; NI = no inhibition.
For test [9], the target named is T3, Cathepsin G (Homo sapiens). Nature of the test: Inhibitory activity against Cathepsin G (CatG) at 55 uM concentration.
Test [10] deals with Chymotrypsinogen A (Bos taurus) (UniProt P00766). Nature of the test: Inhibitory activity against Chymotrypsinogen at 55 uM concentration.
Test [11] has as its target T2, Chymotrypsin-like elastase family member 2A (Sus scrofa). The test is described as follows: Inhibitory activity against Porcine Pancreatic Elastase (PPE) at 52 uM concentration; NI = no inhibition.
Test [12] has as its target T1, Neutrophil elastase. The test is described as follows: Compound was tested for the enzyme inhibitory activity against Human Leukocyte Elastase (HLE) at 52 uM concentration.
Test [13] addresses T4, Neutrophil elastase (Homo sapiens). Nature of the test: Inhibitory activity against Human Leukocyte Elastase (HLE) at 52 uM concentration.
For test [14], the target named is Chymotrypsinogen A (Bos taurus) (UniProt P00766). The test is described as follows: Inhibitory activity against Chymotrypsinogen at 52 uM concentration; NI = no inhibition.
Test [15] deals with T4, Neutrophil elastase (Homo sapiens). To be noted: 27 uM.
Test [16] deals with T1, Neutrophil elastase. Nature of the test: Compound was tested for the enzyme inhibitory activity against Human Leukocyte Elastase (HLE) at 27 uM concentration.
The target in test [17] is T2, Chymotrypsin-like elastase family member 2A (Sus scrofa). Nature of the test: Inhibitory activity against Porcine Pancreatic Elastase (PPE) at 27 uM concentration; NI = no inhibition.
Test [18] deals with T3, Cathepsin G (Homo sapiens). Nature of the test: Inhibitory activity against Cathepsin G (CatG) at 27 uM concentration.
Test [19] addresses Chymotrypsinogen A (Bos taurus) (UniProt P00766). Nature of the test: Inhibitory activity against Chymotrypsinogen at 27 uM concentration.
In test [20] the target is T2, Chymotrypsin-like elastase family member 2A (Sus scrofa). Nature of the test: Inhibitory activity against Porcine Pancreatic Elastase (PPE) at 28 uM concentration; NI = no inhibition.
Test [21] has as its target Chymotrypsinogen A (Bos taurus) (UniProt P00766). Nature of the test: Inhibitory activity against Chymotrypsinogen at 28 uM concentration.
Test [22] concerns the target T4, Neutrophil elastase (Homo sapiens). Nature of the test: Inhibitory activity against Human Leukocyte Elastase (HLE) at 28 uM concentration.
In test [23] the target is T3, Cathepsin G (Homo sapiens). Nature of the test: Inhibitory activity against Cathepsin G (CatG) at 28 uM concentration.
For test [24], the target named is T2, Chymotrypsin-like elastase family member 2A (Sus scrofa). Nature of the test: Inhibitory activity against Porcine Pancreatic Elastase (PPE) at 56 uM concentration; NI = no inhibition.
The target in test [25] is T4, Neutrophil elastase (Homo sapiens). The test is described as follows: Inhibitory activity against Human Leukocyte Elastase (HLE) at 56 uM concentration; NI = no inhibition.
For test [26], the target named is T3, Cathepsin G (Homo sapiens). Nature of the test: Inhibitory activity against Cathepsin G (CatG) at 56 uM concentration; NI = no inhibition.
Test [27] addresses Chymotrypsinogen A (Bos taurus) (UniProt P00766). Nature of the test: Inhibitory activity against Chymotrypsinogen at 56 uM concentration; NI = no inhibition.
The target in test [28] is T1, Neutrophil elastase. Nature of the test: Compound was tested for the enzyme inhibitory activity against Human Leukocyte Elastase (HLE) at 28 uM concentration.
The target in test [29] is Chymotrypsinogen A (Bos taurus) (UniProt P00766). The test is described as follows: Inhibitory activity against Chymotrypsinogen at 28 uM concentration; NI = no inhibition.
Test [30] deals with T3, Cathepsin G (Homo sapiens). The test is described as follows: Inhibitory activity against Cathepsin G (CatG) at 65 uM concentration.
Test [31] deals with T1, Neutrophil elastase. The test is described as follows: Compound was tested for the enzyme inhibitory activity against Human Leukocyte Elastase (HLE) at 65 uM concentration.
Test [32] has as its target T4, Neutrophil elastase (Homo sapiens). The test is described as follows: Inhibitory activity against Human Leukocyte Elastase (HLE) at 65 uM concentration.
Test [33] deals with T2, Chymotrypsin-like elastase family member 2A (Sus scrofa). The test is described as follows: Inhibitory activity against Porcine Pancreatic Elastase (PPE) at 65 uM concentration; NI = no inhibition.
For test [34] the target is unchanged. The test is described as follows: Inhibitory activity against Porcine Pancreatic Elastase (PPE) at 29 uM concentration; NI = no inhibition.
The target of test [35] is Chymotrypsinogen A (Bos taurus) (UniProt P00766). The test is described as follows: Inhibitory activity against Chymotrypsinogen at 29 uM concentration; NI = no inhibition.
Test [36] deals with T4, Neutrophil elastase (Homo sapiens). The test is described as follows: Inhibitory activity against Human Leukocyte Elastase (HLE) at 29 uM concentration; NI = no inhibition.
Test [37] addresses T3, Cathepsin G (Homo sapiens). Nature of the test: Inhibitory activity against Cathepsin G (CatG) at 29 uM concentration.
In test [38] the target is T4, Neutrophil elastase (Homo sapiens). The test is described as follows: Inhibitory activity against Human Leukocyte Elastase (HLE) at 30 uM concentration.
For test [39], the target named is T3, Cathepsin G (Homo sapiens). The test is described as follows: Inhibitory activity against Cathepsin G (CatG) at 30 uM concentration.
Test [40] addresses T1, Neutrophil elastase. Nature of the test: Compound was tested for the enzyme inhibitory activity against Human Leukocyte Elastase (HLE) at 30 uM concentration.
The target in test [41] is T2, Chymotrypsin-like elastase family member 2A (Sus scrofa). Nature of the test: Inhibitory activity against Porcine Pancreatic Elastase (PPE) at 30 uM concentration; NI = no inhibition.

Active and inactive are the calls of the source. The rule behind the calls is not given here.

In the case of `Cc1cc(O)c2c(c1)C(=O)c1cc(O)cc(O)c1C2=O` [EMODIN], the IC50 on Neutrophil elastase [1] amounted to 52 µM. For the same compound, the inhibition entry in test [2] was “inactive”. In addition, the figures for the inhibition in [3], in test [4] and in test [5] were 2%, 42% and 55%, respectively.

In the case of `Cc1ccc2c(c1O)C(=O)c1c(O)cc(O)cc1C2=O`, the values for the inhibition in [6], in [9] and in test [10] were 100%, 13% and 5%, respectively. Besides, the IC50 on Neutrophil elastase [7] was 21 µM. In test [8], the inhibition result is “inactive”.

With `CC(=O)Oc1cc(OC(C)=O)c2c(c1)C(=O)c1ccc(C)c(OC(C)=O)c1C2=O`, the inhibition entry in test [11] and in [14] was “inactive” in each case. This compound also displayed an IC50 against Neutrophil elastase [12] of 12 µM. In test [13], this compound displayed an inhibition of 96%.

With `COc1cc(OC)c2c(c1)C(=O)c1ccc(C)c(O)c1C2=O`, the figures for the inhibition in [15], in test [18] and in test [19] were 80%, 4% and 7%, respectively. The IC50 against Neutrophil elastase [16] stood at 13 µM. The inhibition result in test [17] is “inactive”.

With `CC(=O)Oc1cc(OC(C)=O)c2c(c1)C(=O)c1cc(CBr)cc(OC(C)=O)c1C2=O`, in test [20], the inhibition entry is “inactive”. Further, the inhibition in [21] turned out to be 3%; in test [22], 28%; in test [23] it was 9%.

Consider `CC(=O)Oc1cccc2c1C(=O)c1c(OC(C)=O)cc(C)cc1C2=O`, for which the inhibition entry in test [24], in test [25], in test [26] and in test [27] was “inactive” throughout.

For the compound `Cc1cc(O)c2c(c1)C(=O)c1cccc(O)c1C2=O` [CHRYSOPHANOL], the inhibition entry in [20] and in test [29] was “inactive” throughout. Also, the values for the inhibition in test [22] and in [23] were 79% and 39%, respectively. Moreover, the IC50 on Neutrophil elastase [28] turned out to be 18 µM.

With `COc1cc(O)c2c(c1)C(=O)c1cc(C)cc(O)c1C2=O` [PHYSCION], the inhibition in test [30] is 39%; in test [32], 100%. Besides, at Neutrophil elastase [31], the IC50 turned out to be 6.2 µM. Further, the inhibition entry in test [33] is “inactive”.

For `COc1cc(OC)c2c(c1)C(=O)c1cc(CBr)cc(OC)c1C2=O`, the inhibition result in test [34], in test [35] and in [36] was “inactive” each time. The inhibition in [37] came out at 14%.

In the case of `COc1cc(OC)c2c(c1)C(=O)c1cc(C(Br)Br)cc(OC)c1C2=O`, the inhibition was found to be 61% in test [38] and 24% in test [39]. At Neutrophil elastase [40], this compound displayed an IC50 of 17 µM. In addition, the inhibition result in test [41] was “inactive”.
